ChEMBL document CHEMBL1649533, “GES-11, a novel integron-associated GES variant in Acinetobacter baumannii” (2009)
≈ marks a conversion by molar mass, not a printed value.

How the values were obtained:
Format in all cases: functional
[1] = system: Acinetobacter baumannii; test: Antibacterial activity against Acinetobacter baumannii BM4674 isolated from the tibia fracture of a patient by Etest method
In short: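 MICs read by Etest gradient strips on Mueller-Hinton agar against the clinical isolate (Nancy, France, September 2008); reported in μg/ml and interpreted with Comité de l'Antibiogramme de la Société Française de Microbiologie breakpoints.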

[2] = system: Acinetobacter baumannii; test: Antibacterial activity against Acinetobacter baumannii BM4652
In short: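 MIC by Etest on Mueller-Hinton agar; interpretation by Comité de l'Antibiogramme de la Société Française de Microbiologie breakpoints. A. baumannii BM4652 is the recipient strain used in conjugation with BM4674 (solid medium; transconjugants selected on apramycin 80 μg/ml plus ceftazidime 16 μg/ml). MIC values in μg/ml.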

[3] = system: Acinetobacter baumannii; test: Antibacterial activity against Acinetobacter baumannii BM4652 harboring plasmid IP847
[4] = system: Escherichia coli; test: Antibacterial activity against Escherichia coli Top10
[5] = system: Escherichia coli; test: Antibacterial activity against ESBL-positive Escherichia coli Top10 harboring plasmid AT517
[6] = system: Escherichia coli; test: Antibacterial activity against […] OmpF and OmpC porin-deficient Escherichia coli HB4
[7] = system: Escherichia coli; test: Antibacterial activity against […] OmpF and OmpC porin-deficient Escherichia coli HB4 harboring plasmid AT517

| Structure (SMILES) | MIC [1] | MIC [2] | MIC [3] | MIC [4] | MIC [5] | MIC [6] | MIC [7] |
| --- | --- | --- | --- | --- | --- | --- | --- |
| CO/N=C(\C(=O)N[C@@H]1C(=O)N2C(C(=O)O)=C(COC(C)=O)CS[C@H]12)c1csc(N)n1 [CEFOTAXIME] | > 256 µg/mL | 1 µg/mL (≈ 2.2 µM) | > 256 µg/mL | 0.064 µg/mL (≈ 0.141 µM) | > 256 µg/mL | 0.5 µg/mL (≈ 1.1 µM) | > 256 µg/mL |
| CO/N=C(\C(=O)N[C@@H]1C(=O)N2C(C(=O)[O-])=C(C[N+]3(C)CCCC3)CS[C@H]12)c1csc(N)n1 [CEFEPIME] | > 256 µg/mL | 0.19 µg/mL (≈ 0.395 µM) | 64 µg/mL (≈ 133 µM) | 0.032 µg/mL (≈ 0.0666 µM) | 2 µg/mL (≈ 4.16 µM) | 0.5 µg/mL (≈ 1.04 µM) | 96 µg/mL (≈ 200 µM) |
| CO[C@@]1(NC(=O)Cc2cccs2)C(=O)N2C(C(=O)O)=C(COC(N)=O)CS[C@@H]21 [CEFOXITIN] | 192 µg/mL (≈ 449 µM) | 8 µg/mL (≈ 18.7 µM) | 12 µg/mL (≈ 28.1 µM) | 6 µg/mL (≈ 14 µM) | 6 µg/mL (≈ 14 µM) | 96 µg/mL (≈ 225 µM) | > 256 µg/mL |
| C[C@H]1[C@H](NC(=O)/C(=N\OC(C)(C)C(=O)O)c2csc(N)n2)C(=O)N1S(=O)(=O)O [AZTREONAM] | > 256 µg/mL | 1 µg/mL (≈ 2.3 µM) | > 256 µg/mL | 0.125 µg/mL (≈ 0.287 µM) | 24 µg/mL (≈ 55.1 µM) | 0.75 µg/mL (≈ 1.72 µM) | 48 µg/mL (≈ 110 µM) |
| CC(C)(O/N=C(\C(=O)N[C@@H]1C(=O)N2C(C(=O)[O-])=C(C[n+]3ccccc3)CS[C@H]12)c1csc(N)n1)C(=O)O [CEFTAZIDIME] | > 256 µg/mL | 1.5 µg/mL (≈ 2.74 µM) | > 256 µg/mL | 0.75 µg/mL (≈ 1.37 µM) | > 256 µg/mL | 0.5 µg/mL (≈ 0.915 µM) | > 256 µg/mL |
| C[C@@H](O)[C@H]1C(=O)N2C(C(=O)O)=C(S[C@@H]3CN[C@H](C(=O)N(C)C)C3)[C@H](C)[C@H]12 [MEROPENEM] | 6 µg/mL (≈ 15.6 µM) | 0.064 µg/mL (≈ 0.167 µM) | 1.5 µg/mL (≈ 3.91 µM) | 0.016 µg/mL (≈ 0.0417 µM) | 0.047 µg/mL (≈ 0.123 µM) | 0.25 µg/mL (≈ 0.652 µM) | 4 µg/mL (≈ 10.4 µM) |
| C[C@@H](O)[C@H]1C(=O)N2C(C(=O)O)=C(SCCNC=N)C[C@H]12 [IMIPENEM ANHYDROUS] | 4 µg/mL (≈ 13.4 µM) | 0.125 µg/mL (≈ 0.418 µM) | 0.75 µg/mL (≈ 2.51 µM) | 0.19 µg/mL (≈ 0.635 µM) |  | 0.125 µg/mL (≈ 0.418 µM) | 8 µg/mL (≈ 26.7 µM) |
